Assay results from ChEMBL document CHEMBL1150800, “Multiple-dose escalation study of the safety, pharmacokinetics, and biologic activity of oral AMD070, a selective CXCR4 receptor inhibitor, in human subjects” (Antimicrob Agents Chemother, 2007).
In brackets after ≈: the same amount, converted by molar mass.

Columns and labels:
[1] = test system: Human immunodeficiency virus 1; experiment: Antiviral activity against HIV1 NL4.3 in human MT4 cells; type: functional, organism-based; details: Human immunodeficiency virus 1, MT4
[2] = Oral bioavailability in rat; type: ADME, organism-based; details: in vivo
[3] = Oral bioavailability in dog; type: ADME, organism-based, Canis lupus familiaris; details: in vivo
[4] = Half life in rat; type: ADME, organism-based; details: in vivo
[5] = Half life in dog; type: ADME, organism-based, Canis lupus familiaris; details: in vivo
[6] = Terminal half life in rat; type: ADME, organism-based; details: in vivo
[7] = Terminal half life in dog; type: ADME, organism-based, Canis lupus familiaris; details: in vivo
[8] = Tmax in fasting healthy human at 50 mg, po administered as single dose; type: ADME, organism-based; details: in vivo
Outline: (§1)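 Healthy male volunteers, three per cohort, took one oral dose after an 8-h overnight fast and stayed fasting until 1 h post-dose. Tmax came from per-subject noncompartmental analysis, summarized by cohort.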

[9] = Cmax in fasting healthy human at 50 mg, po administered as single dose; type: ADME, organism-based; design: dose 50 mg, route oral; details: in vivo
Outline: (§2)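 Healthy male volunteers, three per cohort, one oral dose after 8-h overnight fast, fasting kept until 1 h post-dose. Plasma sampled predose and at 0.5, 1, 1.5, 2, 3, 4, 6, 8, 12, 16, 20, 24 h. Levels by validated HPLC-MS/MS (liquid-liquid extraction, positive-ion electrospray). Noncompartmental analysis, log-linear trapezoidal AUC, summarized per cohort.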

[10] = Drug level in fasting healthy human at 50 mg, po administered as single dose after 12 hrs; type: ADME, organism-based; details: in vivo, read-out: Drug uptake; outline: as §2
Homo sapiens [11] = experiment: Apparent volume of distribution in fasting healthy human at 50 mg, po administered as single dose after 12 hrs; type: ADME, organism-based; details: in vivo; outline: as §2
Homo sapiens [12] = experiment: Half life in fasting healthy human at 50 mg, po administered as single dose after 12 hrs; type: ADME, organism-based; details: in vivo; outline: as §2
[13] = Tmax in fasting healthy human at 100 mg, po administered as single dose; type: ADME, organism-based; details: in vivo; outline: as §2
[14] = Cmax in fasting healthy human at 100 mg, po administered as single dose; type: ADME, organism-based; design: dose 100 mg, route oral; details: in vivo; outline: as §2
[15] = Drug level in fasting healthy human at 100 mg, po administered as single dose after 12 hrs; type: ADME, organism-based; details: in vivo, read-out: Drug uptake; outline: as §2
Homo sapiens [16] = experiment: AUC ( 0 to infinity) in fasting healthy human at 100 mg, po administered as single dose after 12 hrs; type: ADME, organism-based, Plasma; design: dose 100 mg, route oral, time infinity; details: in vivo; outline: as §2
Homo sapiens [17] = experiment: Apparent volume of distribution in fasting healthy human at 100 mg, po administered as single dose after 12 hrs; type: ADME, organism-based; details: in vivo; outline: as §2
Homo sapiens [18] = experiment: Half life in fasting healthy human at 100 mg, po administered as single dose after 12 hrs; type: ADME, organism-based; details: in vivo; outline: as §2
[19] = Tmax in fasting healthy human at 200 mg, po administered as single dose; type: ADME, organism-based; details: in vivo
Outline: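 Healthy male volunteers (cohort C, n=3) took one oral dose after an 8-h overnight fast and kept fasting to 1 h post-dose. Drug was measured by validated HPLC-MS/MS (positive electrospray), and Tmax was taken by noncompartmental analysis of individual curves.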

[20] = Cmax in fasting healthy human at 200 mg, po administered as single dose; type: ADME, organism-based; design: dose 200 mg, route oral; details: in vivo; outline: as §2
[21] = Drug level in fasting healthy human at 200 mg, po administered as single dose after 12 hrs; type: ADME, organism-based; details: in vivo, read-out: Drug uptake; outline: as §2
Homo sapiens [22] = experiment: AUC ( 0 to infinity) in fasting healthy human at 200 mg, po administered as single dose after 12 hrs; type: ADME, organism-based, Plasma; design: dose 200 mg, route oral, time infinity; details: in vivo; outline: as §2
Homo sapiens [23] = experiment: Apparent volume of distribution in fasting healthy human at 200 mg, po administered as single dose after 12 hrs; type: ADME, organism-based; details: in vivo; outline: as §2
[24] = Tmax in fasting healthy human at 400 mg, po administered as single dose; type: ADME, organism-based; details: in vivo; outline: as §1
[25] = Cmax in fasting healthy human at 400 mg, po administered as single dose; type: ADME, organism-based; design: dose 400 mg, route oral; details: in vivo; outline: as §2
[26] = Drug level in fasting healthy human at 400 mg, po administered as single dose after 12 hrs; type: ADME, organism-based; details: in vivo, read-out: Drug uptake; outline: as §2
Homo sapiens [27] = experiment: AUC ( 0 to infinity) in fasting healthy human at 400 mg, po administered as single dose after 12 hrs; type: ADME, organism-based, Plasma; design: dose 400 mg, time infinity, route oral; details: in vivo; outline: as §2
Homo sapiens [28] = experiment: Apparent volume of distribution in fasting healthy human at 400 mg, po administered as single dose after 12 hrs; type: ADME, organism-based; details: in vivo; outline: as §2
Homo sapiens [29] = experiment: Half life in fasting healthy human at 400 mg, po administered as single dose after 12 hrs; type: ADME, organism-based; details: in vivo; outline: as §2
[30] = Tmax in fasting healthy human at 100 mg, po administered every 12 hrs; type: ADME, organism-based; details: in vivo
Outline: (§3)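 Six healthy male volunteers per cohort received seven oral doses q12h. Morning doses followed an 8-h fast, with fasting continued until 1 h post-dose. After the final dose (72 h after the first), plasma was sampled pre-dose and at 0.5–24 h, and assayed by validated HPLC-MS/MS. Tmax came from individual noncompartmental analysis, summarized per cohort.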

[31] = Cmax in fasting healthy human at 100 mg, po administered every 12 hrs; type: ADME, organism-based; design: dose 100 mg, route oral; details: in vivo
Outline: (§4)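 Six healthy men per cohort dosed orally q12h for seven doses. Morning doses given after 8-h fast, with fasting until 1 h post-dose. After the final dose (72 h after the first) plasma was sampled predose and 0.5–24 h. Validated HPLC-MS/MS assay. Noncompartmental parameters (log-linear trapezoidal AUC) from all time points, summarized per cohort.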

[32] = Drug level in fasting healthy human at 100 mg, po administered every 12 hrs measured after 72 hrs; type: ADME, organism-based; details: in vivo, read-out: Drug uptake; outline: as §4
[33] = Drug level in fasting healthy human at 100 mg, po administered every 12 hrs measured after 84 hrs; type: ADME, organism-based; details: in vivo, read-out: Drug uptake; outline: as §4
[34] = AUC (0 to 12 hrs) in fasting healthy human at 100 mg, po administered every 12 hrs measured between 72 to 84 hrs postdose; type: ADME, organism-based; design: dose 100 mg, time < 12 hr, route oral; details: plasma; outline: as §4
Homo sapiens [35] = experiment: Apparent volume of distribution in fasting healthy human at 100 mg, po administered every 12 hrs; type: ADME, organism-based; details: in vivo; outline: as §4
Homo sapiens [36] = experiment: Half life in fasting healthy human at 100 mg, po administered every 12 hrs; type: ADME, organism-based; details: in vivo; outline: as §4
[37] = Tmax in fasting healthy human at 200 mg, po administered every 12 hrs; type: ADME, organism-based; details: in vivo; outline: as §3
[38] = Cmax in fasting healthy human at 200 mg, po administered every 12 hrs; type: ADME, organism-based; design: dose 200 mg, route oral; details: in vivo; outline: as §4
[39] = Drug level in fasting healthy human at 200 mg, po administered every 12 hrs measured after 72 hrs; type: ADME, organism-based; details: in vivo, read-out: Drug uptake; outline: as §4
[40] = Drug level in fasting healthy human at 200 mg, po administered every 12 hrs measured after 84 hrs; type: ADME, organism-based; details: in vivo, read-out: Drug uptake; outline: as §4
Homo sapiens [41] = experiment: Apparent volume of distribution in fasting healthy human at 200 mg, po administered every 12 hrs; type: ADME, organism-based; details: in vivo; outline: as §4
Homo sapiens [42] = experiment: Half life in fasting healthy human at 200 mg, po administered every 12 hrs; type: ADME, organism-based; details: in vivo; outline: as §4
[43] = Tmax in fasting healthy human at 400 mg, po administered every 12 hrs; type: ADME, organism-based; details: in vivo; outline: as §3
[44] = Cmax in fasting healthy human at 400 mg, po administered every 12 hrs; type: ADME, organism-based; design: dose 400 mg, route oral; details: in vivo; outline: as §4
[45] = Drug level in fasting healthy human at 400 mg, po administered every 12 hrs measured after 72 hrs; type: ADME, organism-based; details: in vivo, read-out: Drug uptake; outline: as §4
[46] = Drug level in fasting healthy human at 400 mg, po administered every 12 hrs measured after 84 hrs; type: ADME, organism-based; details: in vivo, read-out: Drug uptake; outline: as §4
[47] = AUC (0 to 12 hrs) in fasting healthy human at 400 mg, po administered every 12 hrs measured between 72 to 84 hrs postdose; type: ADME, organism-based; design: time < 12 hr, dose 400 mg, route oral; details: plasma; outline: as §4
Homo sapiens [48] = experiment: Apparent volume of distribution in fasting healthy human at 400 mg, po administered every 12 hrs; type: ADME, organism-based; details: in vivo; outline: as §4
Homo sapiens [49] = experiment: Half life in fasting healthy human at 400 mg, po administered every 12 hrs; type: ADME, organism-based; details: in vivo; outline: as §4
Homo sapiens [50] = experiment: Decrease in CD4 cell count in fasting healthy human at 100 mg, po administered every 12 hrs measured after 24 hrs relative to baseline; type: functional; design: scale not given: the % may be the effect or the level left
Outline: (§5)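 CD4+ counts drawn before the first dose and at 2, 4, 6, 8 and 24 h after the final (seventh) q12h oral dose in fasting healthy men. Each post-dose value divided by the baseline value to give a ratio. Deviation from no effect tested by Wilcoxon rank sum, dose trend by Jonckheere-Terpstra.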

Homo sapiens [51] = experiment: Decrease in CD4 cell count in fasting healthy human at 200 mg, po administered every 12 hrs measured after 24 hrs relative to baseline; type: functional; design: scale not given: the % may be the effect or the level left; outline: as §5
Homo sapiens [52] = experiment: Decrease in CD4 cell count in fasting healthy human at 400 mg, po administered every 12 hrs measured after 24 hrs relative to baseline; type: functional; design: scale not given: the % may be the effect or the level left; outline: as §5
Homo sapiens [53] = experiment: Induction of leucocytosis in po dosed fasting healthy human assessed as increase in WBC count; type: functional, organism-based
Outline: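 Total WBC drawn predose and at 2, 4, 6, 8 and 24 h after oral dosing (single-dose cohorts from 200 mg, and multiple-dose cohorts). Ratio taken to baseline. WBC ratio against plasma concentration at all sampling times (n = 232) fit to an Emax model giving Emax and EC50. Per-subject maximum ratio also fit to dose, AUC0-24 and Cmax.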

[54] = AUC (0 to 12 hrs) in fasting healthy human at 200 mg, po administered every 12 hrs measured between 72 to 84 hrs postdose; type: ADME, organism-based; design: dose 200 mg, time < 12 hr, route oral; details: plasma; outline: as §4

NCCCCN(Cc1nc2ccccc2[nH]1)[C@H]1CCCc2cccnc21 [MAVORIXAFOR]
EC90 [1]: 0.044 µg/mL (≈ 0.126 µM)
IC50 [1]: 0.0023 µg/mL (≈ 0.00658 µM)
bioavailability [2]: 20%
bioavailability [3]: 80%
half-life [4]: 1.4 h
half-life [5]: 0.7 h
half-life [6]: 10 h
half-life [7]: 10 h
Tmax [8]: 1.5 h
Cmax [9]: 159 ng/mL
concentration at 12 h [10]: 1.5 ng/mL
Vd (Homo sapiens [11]): 3620 L
t1/2 (Homo sapiens [12]): 10.8 h
Tmax [13]: 1.5 h
Cmax [14]: 276 ng/mL
concentration at 12 h [15]: 2.1 ng/mL
AUC (Homo sapiens [16]): 358 ng·h/mL
Vd (Homo sapiens [17]): 3940 L
t1/2 (Homo sapiens [18]): 7.6 h
Tmax [19]: 1 h
Cmax [20]: 995 ng/mL
concentration at 12 h [21]: 11.6 ng/mL
AUC (Homo sapiens [22]): 1695 ng·h/mL
Vd (Homo sapiens [23]): 2152 L
Tmax [24]: 1.5 h
Cmax [25]: 1400 ng/mL
concentration at 12 h [26]: 44.6 ng/mL
AUC (Homo sapiens [27]): 6716 ng·h/mL
Vd (Homo sapiens [28]): 918 L
t1/2 (Homo sapiens [29]): 11.2 h
Tmax [30]: 1.7 h
Cmax [31]: 461 ng/mL
concentration at 72 h [32]: 6.8 ng/mL
concentration at 84 h [33]: 12 ng/mL
AUC at 12 h [34]: 937 ng·h/mL
Vd (Homo sapiens [35]): 2663 L
t1/2 (Homo sapiens [36]): 15.9 h
Tmax [37]: 1.8 h
Cmax [38]: 793 ng/mL
concentration at 72 h [39]: 31 ng/mL
concentration at 84 h [40]: 33 ng/mL
Vd (Homo sapiens [41]): 1923 L
t1/2 (Homo sapiens [42]): 11.2 h
Tmax [43]: 1.8 h
Cmax [44]: 2300 ng/mL
concentration at 72 h [45]: 122 ng/mL
concentration at 84 h [46]: 137 ng/mL
AUC at 12 h [47]: 7660 ng·h/mL
Vd (Homo sapiens [48]): 966 L
t1/2 (Homo sapiens [49]): 12 h
Activity (Homo sapiens [50]): 80%
Activity (Homo sapiens [51]): 80%
Activity (Homo sapiens [52]): 80%
EC50 (Homo sapiens [53]): 0.039 µg/mL (≈ 0.112 µM)
AUC at 12 h [54]: 1590 ng·h/mL
